Laboratory results as given in ChEMBL document CHEMBL4368909, “Identification of Dihydrofuro[3,4- d]pyrimidine Derivatives as Novel HIV-1 Non-Nucleoside Reverse Transcriptase Inhibitors with Promising Antiviral Activities and Desirable Physicochemical Properties” (J Med Chem, 2019).

Assays:
MT4 = assay: Cytotoxicity against human MT4 cells after 5 days by MTT assay; format: cell-based; settings: mt4, 120 h
[1] = tested on: Human immunodeficiency virus 1; assay: Antiviral activity against wild type HIV1 3B infected in human MT4 cells assessed as reduction in virus-induced cytopathic effect after 5 days by MTT assay; format: functional, organism-based; settings: Human immunodeficiency virus 1, 3B, MT4, 120 h
[2] = tested on: Human immunodeficiency virus 1; assay: Antiviral activity against HIV1 RES056 infected in human MT4 cells assessed as reduction in virus-induced cytopathic effect after 5 days by MTT assay; format: functional, organism-based; settings: Human immunodeficiency virus 1, RES056, MT4, 120 h
[3] = target: Human immunodeficiency virus type 1 reverse transcriptase (Human immunodeficiency virus 1, UniProt Q72547); assay: Inhibition of recombinant HIV1 reverse transcriptase using (DIG)-dUTP and biotin-labeled dNTPs as substrate after 1 hr by ELISA
[4] = tested on: Human immunodeficiency virus 2; assay: Antiviral activity against HIV2 ROD infected in human MT4 cells assessed as reduction in virus-induced cytopathic effect after 5 days by MTT assay; settings: Human immunodeficiency virus 2, ISOLATE ROD, MT4, 120 h
[5] = Selectivity ratio of CC50 for human TZM-bl cells to EC50 for HIV1 NL4-3 infected in human TZM-bl cells; format: toxicity, cell-based; settings: read-out: Ratio CC50/EC50
Summary of the method: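 The selectivity index is CC50/EC50 in TZM-bl cells against NL4-3. […] The highest concentration tested was 125 ng/mL.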

TZM = assay: Cytotoxicity against human TZM-bl cells after 4 days by XTT assay; format: cell-based; settings: 96 h
[6] = tested on: Human immunodeficiency virus 1; assay: Antiviral activity against HIV1 NL4-3 infected in human TZM-bl cells after 2 days by luciferase-bright glo assay; format: functional, organism-based; settings: Human immunodeficiency virus 1, NL4-3, TZM-bl, 48 h
[7] = Selectivity ratio of CC50 for human MT4 cells to EC50 for HIV1 RES056 infected in human MT4 cells; format: toxicity, cell-based; settings: read-out: Ratio CC50/EC50
[8] = Selectivity ratio of CC50 for human MT4 cells to EC50 for HIV1 3B infected in human MT4 cells; format: toxicity, cell-based; settings: read-out: Ratio CC50/EC50

| Structure (SMILES) | CC50 (MT4) [µM] | EC50 [1] [µM] | EC50 [2] [µM] | IC50 [3] [µM] | EC50 [4] [µM] | selectivity ratio [5] | CC50 (TZM) [µM] | EC50 [6] [µM] | selectivity ratio [7] | selectivity ratio [8] |
| --- | --- | --- | --- | --- | --- | --- | --- | --- | --- | --- |
| Cc1cc(C#N)cc(C)c1Oc1nc(NC2CCN(Cc3ccc(NS(C)(=O)=O)cc3)CC2)nc2c1CSC2 | > 257 | 0.0112 | 5.24 | 0.14 | > 257 | – | – | – | – | – |
| Cc1cc(C#N)cc(C)c1Oc1nc(N[C@H]2CCN(Cc3cccc(C(N)=O)c3)C2)nc2ccsc12 | – | – | – | – | – | 1 | > 0.25 | > 0.25 | – | – |
| Cc1cc(C#N)cc(C)c1Oc1nc(NC2CCN(Cc3cccc(C(N)=O)c3)CC2)nc2c1SCC2 | – | 0.0277 | 0.629 | 0.094 | > 223 | – | – | – | – | – |
| Cc1cc(C#N)cc(C)c1Oc1nc(NC2CCN(Cc3cccc(C(N)=O)c3)CC2)nc2c1CCC2 | 205 | 0.002 | 26.8 | 0.241 | > 205 | – | – | – | 9 | 124000 |
| Cc1cc(C#N)cc(C)c1Oc1nc(NC2CCN(Cc3ccc([N+](=O)[O-])cc3)CC2)nc2c1COC2 | – | 0.0074 | 0.511 | 0.092 | > 11.1 | – | – | – | – | – |
| Cc1cc(C#N)cc(C)c1Oc1nc(NC2CC3CCC(C2)N3Cc2ccncc2)nc2ccsc12 (configuration not stated) | – | – | – | – | – | 1 | > 0.251 | > 0.251 | – | – |
| Cc1cc(C#N)cc(C)c1Oc1nc(NC2CCN(Cc3ccc(S(C)(=O)=O)cc3)CC2)nc2c1SCC2 | 11.9 | 0.0059 | 0.0466 | 0.13 | 13.5 | – | – | – | 257 | 2020 |
| Cc1cc(C#N)cc(C)c1Oc1nc(NC2CCCN(Cc3ccc(S(C)(=O)=O)cc3)CC2)nc2ccsc12 (configuration not stated) | – | – | – | – | – | 22 | > 0.222 | 0.00998 | – | – |
| Cc1cc(C#N)cc(C)c1Oc1nc(NC2CC3CCC(C2)N3Cc2ccc(S(N)(=O)=O)cc2)nc2ccsc12 (configuration not stated) | – | – | – | – | – | 1 | > 0.217 | > 0.217 | – | – |
| Cc1cc(C#N)cc(C)c1Oc1nc(NC2CCCN(Cc3ccc(C(N)=O)cc3)CC2)nc2ccsc12 (configuration not stated) | – | – | – | – | – | 1 | > 0.237 | > 0.237 | – | – |
| Cc1cc(C#N)cc(C)c1Oc1nc(NC2CCCN(Cc3cccc(C(N)=O)c3)CC2)nc2ccsc12 (configuration not stated) | – | – | – | – | – | 23 | > 0.237 | 0.0103 | – | – |
| Cc1cc(C#N)cc(C)c1Oc1nc(NC2CN(Cc3cccc(C(N)=O)c3)C2)nc2ccsc12 | – | – | – | – | – | 29 | > 0.257 | 0.00895 | – | – |
| Cc1cc(C#N)cc(C)c1Oc1nc(NC2CCCN(Cc3ccc(S(N)(=O)=O)cc3)CC2)nc2ccsc12 (configuration not stated) | – | – | – | – | – | – | > 0.222 | 0.0022 | – | – |
| Cc1cc(C#N)cc(C)c1Oc1nc(NC2CCN(Cc3ccc(S(N)(=O)=O)cc3)CC2)nc2c1CSC2 | 26.6 | 0.0372 | 0.734 | 0.41 | ≥ 26.7 | – | – | – | 36 | 715 |
| Cc1cc(C#N)cc(C)c1Oc1nc(NC2CN(Cc3ccc(S(N)(=O)=O)cc3)C2)nc2ccsc12 | – | – | – | – | – | 53 | > 0.24 | 0.00453 | – | – |
| Cc1cc(C#N)cc(C)c1Oc1nc(NC2CCN(Cc3ccc(S(N)(=O)=O)cc3)CC2)nc2c1CCCC2 | > 228 | 0.006 | 0.667 | 0.084 | > 228 | – | – | – | – | – |
| Cc1cc(C#N)cc(C)c1Oc1nc(NC2CCN(Cc3ccc(S(C)(=O)=O)cc3)CC2)nc2c1CCCC2 | > 266 | 0.008 | 0.0661 | 0.089 | ≥ 163 | – | – | – | – | – |
| Cc1cc(C#N)cc(C)c1Oc1nc(NC2CCN(Cc3ccncc3)CC2)nc2c1CCC2 | > 274 | 0.0018 | 0.0547 | 0.073 | 138 | – | – | – | – | – |
| Cc1cc(C#N)cc(C)c1Oc1nc(N[C@H]2CCN(Cc3ccncc3)C2)nc2ccsc12 | – | – | – | – | – | 16 | – | 0.0167 | – | – |
| Cc1cc(C#N)cc(C)c1Oc1nc(N[C@@H]2CCN(Cc3cccc(C(N)=O)c3)C2)nc2ccsc12 | – | – | – | – | – | 6 | – | 0.0413 | – | – |
| Cc1cc(C#N)cc(C)c1Oc1nc(NC2CCCN(Cc3ccncc3)CC2)nc2ccsc12 (configuration not stated) | – | – | – | – | – | 8 | > 0.257 | 0.0317 | – | – |
| Cc1cc(C#N)cc(C)c1Oc1nc(N[C@H]2CCN(Cc3ccc(S(C)(=O)=O)cc3)C2)nc2ccsc12 | – | – | – | – | – | 4.6 | > 0.234 | 0.0507 | – | – |
| Cc1cc(C#N)cc(C)c1Oc1nc(N[C@H]2CCN(Cc3ccc(C(N)=O)cc3)C2)nc2ccsc12 | – | – | – | – | – | 4.5 | > 0.25 | 0.0557 | – | – |

| Structure (SMILES) | CC50 (MT4) [µM] | EC50 [1] [µM] | EC50 [2] [µM] | IC50 [3] [µM] | EC50 [4] [µM] | selectivity ratio [5] | CC50 (TZM) [µM] | EC50 [6] [µM] | selectivity ratio [7] | selectivity ratio [8] |
| --- | --- | --- | --- | --- | --- | --- | --- | --- | --- | --- |
| Cc1cc(C#N)cc(C)c1Oc1nc(NC2CCN(Cc3cccc(C(N)=O)c3)CC2)nc2c1COC2 | – | 0.0078 | 1.03 | 0.091 | 209 | – | – | – | – | – |
| Cc1cc(C#N)cc(C)c1Oc1nc(NC2CCN(Cc3ccc(N)cc3)CC2)nc2c1CSC2 | > 257 | 0.0084 | 0.704 | 0.115 | 108 | – | – | – | – | – |
| Cc1cc(C#N)cc(C)c1Oc1nc(NC2CCN(Cc3ccc([N+](=O)[O-])cc3)CC2)nc2c1CCCC2 | 29.1 | 0.0774 | 6.9 | 0.094 | > 29.1 | – | – | – | 4 | 376 |
| Cc1cc(C#N)cc(C)c1Oc1nc(NC2CN(Cc3ccc(C(N)=O)cc3)C2)nc2ccsc12 | – | – | – | – | – | 54 | > 0.257 | 0.00476 | – | – |
| Cc1cc(C#N)cc(C)c1Oc1nc(NC2CC3CCC(C2)N3Cc2ccc(C(N)=O)cc2)nc2ccsc12 (configuration not stated) | – | – | – | – | – | 1 | > 0.232 | > 0.232 | – | – |
| Cc1cc(C#N)cc(C)c1Oc1nc(N[C@@H]2CCN(Cc3ccc(S(N)(=O)=O)cc3)C2)nc2ccsc12 | – | – | – | – | – | 26 | > 0.233 | 0.00869 | – | – |
| Cc1cc(C#N)cc(C)c1Oc1nc(NC2CCN(Cc3ccc([N+](=O)[O-])cc3)CC2)nc2c1SCCC2 | 4 | 0.0086 | 0.604 | – | > 4 | – | – | – | 6.6 | 465 |
| Cc1cc(C#N)cc(C)c1Oc1nc(NC2CN(Cc3ccncc3)C2)nc2ccsc12 | – | – | – | – | – | 128 | > 0.282 | 0.00221 | – | – |
| Cc1cc(C#N)cc(C)c1Oc1nc(NC2CCN(Cc3ccc(C(N)=O)cc3)CC2)nc2c1SCCC2 | ≥ 44.3 | 0.003 | 0.093 | – | > 44.3 | – | – | – | – | – |
| Cc1cc(C#N)cc(C)c1Oc1nc(NC2CCN(Cc3cccc(C(N)=O)c3)CC2)nc2c1CCCC2 | 158 | 0.0065 | 3.15 | 0.101 | > 158 | – | – | – | 50 | 24400 |
| Cc1cc(C#N)cc(C)c1Oc1nc(N[C@@H]2CCN(Cc3ccc(C(N)=O)cc3)C2)nc2ccsc12 | – | – | – | – | – | 24 | – | 0.0104 | – | – |
| Cc1cc(C#N)cc(C)c1Oc1nc(NC2CCN(Cc3ccc(S(C)(=O)=O)cc3)CC2)nc2c1CSC2 | 45.3 | 0.0038 | 0.17 | 0.091 | ≥ 22.7 | – | – | – | 259 | 11700 |
| Cc1cc(C#N)cc(C)c1Oc1nc(NC2CCN(Cc3ccc(C(N)=O)cc3)CC2)nc2c1CCC2 | – | 0.0061 | 0.173 | 0.073 | 139 | – | – | – | – | – |
| Cc1cc(C#N)cc(C)c1Oc1nc(N[C@H]2CCN(Cc3ccc(S(N)(=O)=O)cc3)C2)nc2ccsc12 | – | – | – | – | – | 2.2 | – | 0.104 | – | – |
| Cc1cc(C#N)cc(C)c1Oc1nc(NC2CN(Cc3ccc(S(C)(=O)=O)cc3)C2)nc2ccsc12 | – | – | – | – | – | 1.1 | > 0.24 | 0.207 | – | – |
| Cc1cc(C#N)cc(C)c1Oc1nc(NC2CC3CCC(C2)N3Cc2ccc(S(C)(=O)=O)cc2)nc2ccsc12 (configuration not stated) | – | – | – | – | – | 1 | > 0.217 | > 0.217 | – | – |
| Cc1cc(C#N)cc(C)c1Oc1nc(NC2CCN(Cc3ccc([N+](=O)[O-])cc3)CC2)nc2c1CSC2 | 27.1 | 0.0115 | 1.14 | 0.129 | > 27.1 | – | – | – | 24 | 2340 |
| Cc1cc(C#N)cc(C)c1Oc1nc(NC2CCN(Cc3ccncc3)CC2)nc2c1SCC2 | – | 0.0026 | 0.046 | 0.112 | 15.7 | – | – | – | – | – |
| Cc1cc(C#N)cc(C)c1Oc1nc(NC2CCN(Cc3ccc(S(C)(=O)=O)cc3)CC2)nc2c1SCCC2 | ≥ 3.4 | 0.0039 | 0.0983 | – | > 3.4 | – | – | – | – | – |
| Cc1cc(C#N)cc(C)c1Oc1nc(N[C@@H]2CCN(Cc3ccncc3)C2)nc2ccsc12 | – | – | – | – | – | 17 | > 0.273 | 0.016 | – | – |
| Cc1cc(C#N)cc(C)c1Oc1nc(NC2CCN(Cc3ccc(C(N)=O)cc3)CC2)nc2c1CCCC2 | > 233 | 0.006 | 0.291 | 0.051 | > 233 | – | – | – | – | – |
| Cc1cc(C#N)cc(C)c1Oc1nc(NC2CC3CCC(C2)N3Cc2cccc(C(N)=O)c2)nc2ccsc12 (configuration not stated) | – | – | – | – | – | 1 | > 0.232 | > 0.232 | – | – |
| Cc1cc(C#N)cc(C)c1Oc1nc(N[C@@H]2CCN(Cc3ccc(S(C)(=O)=O)cc3)C2)nc2ccsc12 | – | – | – | – | – | 16 | – | 0.0139 | – | – |
